The test system of assay [1] is Rattus norvegicus. Description: Maximum lowering of blood glucose when 100 mg/kg of the drug administered orally was reported by rat glucose tolerance test; Inactive. Type of assay: functional, organism-based. More on the design: dose 100 mg/kg.
The species named for assay [2] is Rattus norvegicus. Description: In vitro inhibition of palmitate oxidation; Inactive. Type of assay: functional. The essentials:
(§1)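 In vitro assay in rat hemidiaphragm muscle, using [1-¹⁴C]palmitic acid as the labeled substrate. Read-out was inhibition of oxidation of the labeled palmitate.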

Assay [3] is filed under the species Rattus norvegicus. Nature of the assay: Compound was tested in vitro for inhibition of palmitate oxidation; Inactive. It is filed as functional. An outline of the steps:
as §1

For assay [4], the system named is Rattus norvegicus. Description: Minimum effective concentration by rat glucose tolerance test (po); Inactive. It is filed as functional, organism-based.
Assay [5] relates to Rattus norvegicus. Nature of the assay: Maximum lowering of blood glucose when 100 mg/kg of the drug administered orally was reported by rat glucose tolerance test. It is filed as functional. Particulars: route oral.
The species entered for assay [6] is Rattus norvegicus. Description: In vitro inhibition of palmitate oxidation. It is filed as functional. The essentials: as §1
The species entered for assay [7] is Rattus norvegicus. Description: Compound was tested in vitro for inhibition of palmitate oxidation. Type of assay: functional. The conditions noted are these: for minimal effective concentration: Rattus norvegicus, read-out: MEC. An outline of the steps:
as §1

Assay [8] has as its system Rattus norvegicus. Description: Minimum effective concentration by rat glucose tolerance test (po). It is filed as functional. Particulars: read-out: MED.
Assay [9] deals with Rattus norvegicus. Description: Maximum lowering of blood glucose when 25 mg/kg of the drug administered orally was reported by rat glucose tolerance test. It is filed as functional. Particulars: route oral.
The test system of assay [10] is Rattus norvegicus. Description: Maximum lowering of blood glucose when 60 mg/kg of the drug administered orally was reported by rat glucose tolerance test. Type of assay: functional. Particulars: route oral.
The test system of assay [11] is Rattus norvegicus. Description: Maximum lowering of blood glucose when 75 mg/kg of the drug administered orally was reported by rat glucose tolerance test. It is filed as functional. Particulars: route oral.
Assay [12] relates to Rattus norvegicus. Description: Maximum lowering of blood glucose when 50 mg/kg of the drug administered orally was reported by rat glucose tolerance test. It is filed as functional. The conditions noted are these: route oral.

Activity calls are given as the source filed them. The rule behind the calls is not given here.

Broadly, the IC50 is the concentration that inhibits the measured activity by half. Higher therefore signals a need for much substance.

For the molecule `CCCCCCCCCCCCCCC1(CO)CO1` (configuration not stated), the Max lowering result in assay [1] is “inactive”. In assay [2], the IC50 result is given as “Not Active”. For the same molecule, the MEC result in assay [3] is “inactive”. For the same molecule, the MED result in [4] is “inactive”.

As for `CCCCCCCCCCCCCCC1(CCC(=O)OC)CO1` (configuration not stated), in [1], the Max lowering entry was “inactive”. Also, the IC50 entry in assay [2] is recorded as “Not Active”. Further, the MEC result in [3] was “inactive”. Besides, in assay [4], the MED entry is “inactive”.

As for `CCCCCCCCCCCCCCC1(C(=O)OC)OC1(C)C` (configuration not stated), the Max lowering entry in assay [1] was “inactive”. Also, the IC50 result in [2] was “Not Active”. For the same molecule, the MEC entry in [3] was “inactive”. Besides, the MED entry in assay [4] was “inactive”.

As for `CCCCCCCCCCCCCCC1(C(=O)OC)OC1C` (configuration not stated), in [1], the Max lowering entry is “inactive”. Besides, in [2], the IC50 result was “Not Active”. Besides, the MEC result in assay [3] was “inactive”. For the same molecule, the MED entry in [4] was “inactive”.

Molecule `CCCCCCCCCCCCCCC1(C(=O)OCCCC)CO1` (configuration not stated) gave a Max lowering in [5] of 40%. In assay [6] (Rattus norvegicus), this molecule returned an IC50 of 47 µM. Further, the minimal effective concentration in [7] came out at 10 µM. Besides, in assay [8], the minimal effective dose was 1.5 mg/kg.

In the case of `CCCCCCCCCCCCCCC1(C(=O)OCC(O)CO)CO1` (configuration not stated), the Max lowering in assay [9] is recorded as 31%. The IC50 in assay [6] (Rattus norvegicus) stood at 16 µM. Moreover, the minimal effective concentration in assay [7] is 10 µM. The minimal effective dose in [8] turned out to be 5 mg/kg.

As to `CCCCCCCCCCCC1(C(=O)OC)CO1` (configuration not stated), in [5], the Max lowering came to 38%. In addition, in [6] (Rattus norvegicus), the IC50 was 7 µM. For the same molecule, the minimal effective concentration in [7] amounted to 2.5 µM. Besides, in assay [8], the minimal effective dose amounted to 10 mg/kg.

For `CCCCCCCCCCCCCCC1(C(=O)N(C)C)CO1` (configuration not stated), the IC50 entry in assay [2] is “Not Active”. In assay [3], the MEC result was “inactive”. This molecule had a Max lowering in assay [5] of 19%. For the same molecule, the minimal effective dose in [8] was found to be 25 mg/kg.

Regarding `CCCCCCCCCCCCCCC1(C(=O)O)CO1` (configuration not stated) [PALMOXIRATE], the Max lowering in assay [5] was determined as 53%. The minimal effective concentration in assay [7] was found to be 0.1 µM. Also, in assay [8], the minimal effective dose was 5 mg/kg.

In the case of `COC(=O)C1(CCCCCCCCCCc2ccccc2)CO1` (configuration not stated), in [9], the Max lowering amounted to 36%. For the same molecule, in assay [8], the minimal effective dose worked out at 10 mg/kg.

`CCCCCCCCCCCCCCC1(C(N)=O)CO1` (configuration not stated): the IC50 result in assay [2] is listed as “Not Active”. Further, in assay [3], the MEC entry is “inactive”. In addition, the Max lowering in [5] is on record as 44%. In addition, the minimal effective dose in assay [8] was 10 mg/kg.

On to `CCCCCCCCCCCCCCC1(C(=O)[O-])CO1.[Na+]` (configuration not stated), for which the Max lowering in assay [10] was determined as 38%. This molecule had an IC50 in assay [6] of 1 µM. For the same molecule, the MEC in [7] was 0.2 µM. Besides, the minimal effective dose in assay [8] was 2.5 mg/kg.

With `CCCCCCCCCCCCCCCCCCCCCCC1(C(=O)OC)CO1` (configuration not stated), in assay [2], the IC50 entry is “Not Active”. In assay [3], the MEC entry was “inactive”. The Max lowering in assay [5] was 17%. Also, the minimal effective dose in [8] was 10 mg/kg.

In [6] (Rattus norvegicus), `CCCCCCCCCCCCCCC1(C(=O)OC)CO1` (configuration not stated) [METHYL PALMOXIRATE] came in with an IC50 of 2 µM. For the same molecule, the minimal effective concentration in [7] worked out at 0.1 µM. The Max lowering in assay [11] is 45%. Also, the minimal effective dose in [8] was found to be 4 mg/kg.

Turning to `CCCCCCCCCCCCCCC1(CC(C(=O)OC)C(=O)OC)CO1` (configuration not stated), the Max lowering result in assay [1] was “inactive”. Moreover, the IC50 result in assay [2] was “Not Active”. For the same molecule, the MEC entry in assay [3] was “inactive”. Also, the MED result in [4] is “inactive”.

`CCCCCCCCCCCCCCCCC1(C(=O)OC)CO1` (configuration not stated) gave a Max lowering in assay [5] of 16%. In assay [6] (Rattus norvegicus), this molecule returned an IC50 of 100 µM. For the same molecule, the minimal effective concentration in assay [7] is 10 µM. Moreover, in [8], the minimal effective dose stood at 25 mg/kg.

The molecule `CCCCCCCCCCC1(C(=O)OC)CO1` (configuration not stated) gave a half-maximal inhibitory concentration (IC50) in assay [6] (Rattus norvegicus) of 5 µM. Also, the minimal effective concentration in assay [7] turned out to be 0.5 µM. The molecule further had a Max lowering in [12] of 32%. In addition, the minimal effective dose in [8] worked out at 10 mg/kg.

As to `CCCCCCC1(C(=O)OC)CO1` (configuration not stated), the Max lowering in assay [5] was found to be 30%. In addition, the midpoint of inhibition in assay [6] (Rattus norvegicus), the IC50, lay at 102 µM. Further, the minimal effective concentration in [7] was determined as 20 µM. The minimal effective dose in [8] was determined as 10 mg/kg.

On to `COC(=O)C1(C)CO1` (configuration not stated), for which the Max lowering entry in [1] was “inactive”. The IC50 entry in assay [2] is given as “Not Active”. In addition, the MEC result in [3] is “inactive”. The MED entry in [4] was “inactive”.

Regarding `CCCCCCCCCCCCCCC1(C(=O)NCCO)CO1` (configuration not stated), the IC50 entry in assay [2] is listed as “Not Active”. Further, the MEC result in assay [3] was “inactive”. In assay [5], the Max lowering was determined as 33%. For the same molecule, the minimal effective dose in [8] was 100 mg/kg.

In [5], `CCCCCCCCCCCCCC1(C(=O)OC)CO1` (configuration not stated) had a Max lowering of 37%. 13 µM corresponded to half-maximal inhibition in assay [6] (Rattus norvegicus) (IC50). The minimal effective concentration in assay [7] came out at 1 µM. The minimal effective dose in [8] was determined as 5 mg/kg.

On to `CCCCCCCCCCC1(C(=O)OCC)OC1(C)C` (configuration not stated), for which the Max lowering result in assay [1] is “inactive”. The IC50 entry in [2] is given as “Not Active”. In assay [3], the MEC entry is “inactive”. In assay [4], the MED entry was “inactive”.

Consider `CCCCCCCCCCCCCCCCCCC1(C(=O)OC)CO1` (configuration not stated), for which the MEC result in assay [3] was “inactive”. The molecule further gave a Max lowering in assay [5] of 25%. Moreover, the minimal effective dose in assay [8] came to 10 mg/kg.

In turn, `CCCCCCCCCCCCC1(C(=O)OC)CO1` (configuration not stated) registered a Max lowering in assay [5] of 32%. It took 15 µM to reach half-maximal inhibition in [6] (Rattus norvegicus) (IC50). Also, the minimal effective concentration in [7] is 1 µM. Moreover, the minimal effective dose in assay [8] is 5 mg/kg.

The values above are taken from ChEMBL document CHEMBL1123263, “Alkylglycidic acids: potential new hypoglycemic agents” (J Med Chem, 1986).
